Shown are actives, neighbours in structure and some others; about 4.3% of the full set was active somewhere.
Lipid droplet: hepatic lipid droplet formation modulation; AML12 mouse hepatocytes, oleate lipid droplets, BODIPY imaging; inhibition, % at 6.5 µM; hit rate 0.4% among 240,000; AID 1656;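 active = lipid droplet intensity inhibited by at least 50%, with more than 500 cells counted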
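Test system: AML12 mouse liver cells; schedule: overnight exposure; technique: high-content imaging of BODIPY-stained droplets and DAPI nuclei; read-out: % inhibition of corrected integrated BODIPY droplet signal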
SR-BI DiI-HDL act: SR-BI HDL lipid transfer activation | hit rate 0.096% among 320,000 | AID 504775 | activation, % at 12.5 µM | CHO ldlA[mSR-BI] cells, DiI-HDL uptake fluorescence, 3 h; 100 = double the neutral-control signal;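 active = mean replicate activation of at least 60% and every replicate at or above 60%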;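 also: 0% = median plate neutral-control signal and 100% = twice that signal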
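system = CHO ldlA[mSR-BI] cells, LDL receptor-null, SR-BI overexpressing | medium = Ham's F12 with 0.5% BSA, HEPES 25 mM, pH 7.4 | probe or stimulus = DiI-HDL 10 µg/mL | compound dosing = single-point compound dose | incubation = compound exposure 3 h, 37 °C | technique = DiI fluorescence, bottom read | read-out = cell-associated DiI fluorescence as measure of HDL uptake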
SR-BI DiI inh: inhibitors of mouse SR-BI mediated HDL lipid uptake | Q61009 | hit rate 0.96% among 320,000 | AID 488896 | ldlA[mSR-BI] CHO cells, DiI-HDL uptake fluorescence, 3 h | inhibition, % at 12.5 µM;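 active = mean replicate inhibition of at least 70% and a set share of replicates each scoring 70 or more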;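 also: 0% = median of neutral control wells and 100% = median of positive control wells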
AHR act: human AHR activation; P35869; hit rate 2.5% among 320,000; activation, % at 5 µM; AHR-responsive luciferase reporter cells, luminescence; in the data active = activation above about 47%;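 also: 0% = vehicle wells and 100% = reference agonist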
Target sequence (P35869 whole entry, looked up): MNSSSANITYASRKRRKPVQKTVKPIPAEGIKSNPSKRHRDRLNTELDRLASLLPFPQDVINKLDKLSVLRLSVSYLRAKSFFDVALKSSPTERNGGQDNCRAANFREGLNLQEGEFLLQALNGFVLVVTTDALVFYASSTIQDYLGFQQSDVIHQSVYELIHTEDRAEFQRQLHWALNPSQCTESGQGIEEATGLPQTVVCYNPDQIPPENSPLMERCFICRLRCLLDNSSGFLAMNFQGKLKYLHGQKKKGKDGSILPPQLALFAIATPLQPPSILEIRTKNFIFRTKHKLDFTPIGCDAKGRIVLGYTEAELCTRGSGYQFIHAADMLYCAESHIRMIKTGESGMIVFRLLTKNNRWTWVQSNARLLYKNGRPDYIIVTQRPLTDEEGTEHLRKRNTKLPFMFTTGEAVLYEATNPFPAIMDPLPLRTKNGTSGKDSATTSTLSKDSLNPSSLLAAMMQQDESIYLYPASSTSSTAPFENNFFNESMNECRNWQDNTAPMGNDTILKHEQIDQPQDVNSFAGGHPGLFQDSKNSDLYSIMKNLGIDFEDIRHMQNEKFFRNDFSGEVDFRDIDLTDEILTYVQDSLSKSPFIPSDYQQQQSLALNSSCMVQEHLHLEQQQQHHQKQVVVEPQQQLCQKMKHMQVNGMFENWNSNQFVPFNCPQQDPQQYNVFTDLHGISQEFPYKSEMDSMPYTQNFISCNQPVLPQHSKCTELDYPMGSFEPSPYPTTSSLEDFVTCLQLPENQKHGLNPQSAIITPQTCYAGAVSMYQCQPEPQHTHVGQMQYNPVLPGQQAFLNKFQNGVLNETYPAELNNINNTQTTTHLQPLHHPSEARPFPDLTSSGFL
SMARCA2 activ: increases SMARCA2 function in MMTV reporter cells. MG213 cells, MMTV-luciferase reporter, dexamethasone, overnight. hit rate 1% among 370,000. activation, % at 9.1 µM; in the data active = activation above about 7.8%;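 also: 0% = vehicle wells and 100% = reference activator wells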
CR mimetic SO: caloric restriction mimetics inhibiting age-related superoxide in yeast | superoxide response (% of plate mean), % at 10 µM | hit rate 0.18% among 330,000 | S. cerevisiae aged cells, superoxide DHE fluorescence; active compounds read low;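 active = superoxide response under a set limit, about three screen SD below normal, cut at about 65% in these data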;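 also: yeast aged for seven days with compound at 30 °C before DHE staining; 100% = average MFI of all compound-treated wells on the plate with controls excluded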
AHR act confirm: human AHR activation, confirmation; shares compounds with AHR act; activation, % at 9 µM; hit rate 87% among 2,300; human cells, AHR-responsive luciferase reporter, luminescence; AID 2845; in the data active = activation above about 49%;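 also: HepG2 hepatoma cells carrying a DRE-driven firefly luciferase reporter; 0% = vehicle wells and 100% = reference agonist wells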
PXR counter: PXR activation, counter-screen for AHR activators; hit rate 88% among 2,300; activation, % at 11.6 µM; shares compounds with AHR act; cell-based PXR reporter, luciferase luminescence; AID 434939; in the data active = activation above about 11%;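 also: human hepatoma DPX-2 cells expressing full-length human PXR; 0% = DMSO and 100% = reference agonist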
* marks the source's active call; other numbers are inactive results; . = not tested or not shown.

SMILES | Lipid droplet | SR-BI DiI-HDL act | SR-BI DiI inh | AHR act | SMARCA2 activ | CR mimetic SO | AHR act confirm | PXR counter
COc1ccc2c(c1)CNC2CS(=O)(=O)NCCc1ccccc1 (configuration not stated) | . | . | . | . | -1 | . | . | .
C=CCn1c(SCC(=O)N2CCOCC2)nc2c([nH]c3ccccc32)c1=O | 5 | . | -6 | 88* | -3 | 96 | 92* | 77*
CCCCN(CC)CCNC(=O)c1cc2c(=O)n(CC)c3ccccc3c2s1 | -1 | -61 | 61 | 13 | 4 | 106 | . | .
Cc1nc(C)c(-c2csc(Nc3ccc(N)cc3)n2)s1 | -2 | -37 | 37 | 127* | -2 | 95 | 22 | 19*
Cc1cc(C)c(C#N)c(OCC(=O)c2ccc(Br)cc2)n1 | . | -41 | 41 | 101* | -3 | 129 | 106* | 20*
CCCCNC(=O)N1CCC(c2nc3ccc(Cl)cc3[nH]2)CC1 | . | . | . | . | -4 | . | . | .
CC1(C)CC(=O)C=C(c2ccccc2-c2ccc3c(c2)OCO3)C1=O | . | . | . | . | -4 | . | . | .
CC1=NN(C(N)=S)C(=O)C1N=Nc1cccc(Cl)c1C (configuration not stated) | -1 | 12 | -12 | 138* | 0 | 88 | 139* | 16*
COc1ccc(C)cc1NC(=O)C(OC(=O)CNC(=O)c1ccc(Oc2ccccc2)cc1)c1ccccc1 (configuration not stated) | -26 | -12 | 12 | 95* | 1 | 74 | 71* | 20*
Cc1csc2ncc(C(=O)Nc3ccon3)c(=O)n12 | 10 | 17 | -17 | 120* | 1 | 96 | 115* | 12*
O=C(N[C@H](C(=O)N1CCC[C@H]1C(=O)NCCc1ccccc1Cl)c1ccccc1)c1ccco1 | . | . | . | . | -4 | . | . | .
CC(=O)Nc1c(-c2ccc(C)cc2)nc2ncccn12 | . | . | . | . | 4 | . | . | .
Cc1nc(-c2cccnc2)sc1C(=O)Nc1ccc(Cl)cc1 | . | -29 | 29 | 124* | -3 | 111 | 112* | 13*
COCCN(C(=O)COC(=O)c1cc2ccccc2cc1OC)c1c(N)n(Cc2ccccc2)c(=O)[nH]c1=O | . | -55 | 55 | 7 | -2 | 107 | . | .
CSCc1c(C(=O)Nc2ccc3c(c2)OCO3)oc2ccccc12 | -25 | -8 | 8 | 92* | 2 | 88 | 109* | 45*
COc1ccccc1-c1sc2cc3c(cc2c1-c1ccc2c(c1)OCO2)OCO3 | . | -61 | 61 | 93* | 2 | 96 | 126* | 162*
S=C(N/N=C/c1ccc(Cl)c(Cl)c1)Nc1ccccc1Cl | 17 | -41 | 41 | 41 | 1 | 101 | . | .
Oc1ccccc1-c1cc(-c2ccccc2)no1 | . | -5 | 5 | 43 | 5 | 95 | . | .
O=C(/C=C/c1ccco1)NC(=S)Nc1cccc(-c2nc3ccccc3s2)c1 | . | -67 | 67 | 82* | 0 | 103 | 118* | 33*
O=C(NC(=S)Nc1ccc2cn[nH]c2c1)c1ccccc1 | 5 | 7 | -7 | 84* | 4 | 100 | 81* | 75*
Cc1nc(NC(=O)C2CC2)sc1C(=O)Nc1ccc(Br)cc1 | -3 | -19 | 19 | 103* | 0 | 97 | 104* | 33*
Cc1ccccc1N=Nc1c(N)[nH]n(-c2ccccc2)c1=O | . | . | . | . | -1 | . | . | .
C=CCN1[C@H](CC(C)C)COc2cc(N3CCCC3)ccc2S1(=O)=O | . | . | . | . | -2 | . | . | .
Cc1cc(C(=O)Cn2ncc(Cl)c(Cl)c2=O)c(C)n1CC(F)(F)F | -13 | -46 | 46 | 1 | -12 | 115 | . | .
N/C(=N\c1nc2ccccc2o1)NC(=O)c1ccc(F)cc1 | . | -16 | 16 | 83* | -5 | 120 | 145* | 30*
O=C(NCCOc1ccccc1)c1cccc2c1C(=O)c1ccc(Cl)cc1S2(=O)=O | . | -3 | 3 | 5 | 2 | 103 | . | .
CC(CCN1CCC(C(O)(c2ccccc2)c2ccccc2)CC1)Oc1cccc(Br)c1 (configuration not stated) | . | . | . | . | -4 | . | . | .

Screening results (PubChem)
